# Shown are actives, neighbours in structure and some others; about 1.9% of the full set was active somewhere.
# pCIP destab: lowers stability of the mouse p/CIP coactivator protein; Q05BA5; F442A p/CIP-EGFP cells, EGFP fluorescence, 16 h; decrease of EGFP signal, % at 10 µM; actives 0.01% (n = 290,000); AID 1984;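 active = EGFP signal decrease of at least 30% at 10 µM or well 3 SD below plate mean, unless failing retest; inactive = the rest, including hits failing retest or dose response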
# Dynein transport: blocks dynein driven cargo transport along microtubules. 3617.4 mouse cells, GR-EGFP nuclear translocation imaging; test concentration mostly 20 µM; stimulated with dexamethasone, 1 µM; active compounds read low. z-score, hits read low. actives 0.47% (n = 220,000);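 active = plate z-score of nuclear minus cytoplasmic receptor signal below a set negative limit, without overly bright fluorescence or cell loss, cut at about -3.5 in these data, passing the limit was not always enough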;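 note: z-score of nuclear minus cytoplasmic ring GR-EGFP intensity difference per well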
#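 Also added: dexamethasone, 1.0 µM final. Medium: tet-free, stripped-serum medium. Detection: fixed, Hoechst-stained cells imaged at 10x for EGFP. Read-out: nuclear-to-cytoplasmic GR-EGFP distribution per well. Times: induction 48 h, compound 1 h, agonist 30 min.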
# p47phox inh: inhibitors of human p47phox binding; p47phox/p22phox peptide binding, fluorescence polarization, 2 h; inhibition, % at 24.7 µM; actives 0.53% (n = 220,000); AID 1274; P14598;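 active = inhibition above about 30%, limit read from the data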;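 note: 0% = p47phox with labelled peptide and 100% = labelled peptide alone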
# Target sequence (P14598 whole entry, looked up): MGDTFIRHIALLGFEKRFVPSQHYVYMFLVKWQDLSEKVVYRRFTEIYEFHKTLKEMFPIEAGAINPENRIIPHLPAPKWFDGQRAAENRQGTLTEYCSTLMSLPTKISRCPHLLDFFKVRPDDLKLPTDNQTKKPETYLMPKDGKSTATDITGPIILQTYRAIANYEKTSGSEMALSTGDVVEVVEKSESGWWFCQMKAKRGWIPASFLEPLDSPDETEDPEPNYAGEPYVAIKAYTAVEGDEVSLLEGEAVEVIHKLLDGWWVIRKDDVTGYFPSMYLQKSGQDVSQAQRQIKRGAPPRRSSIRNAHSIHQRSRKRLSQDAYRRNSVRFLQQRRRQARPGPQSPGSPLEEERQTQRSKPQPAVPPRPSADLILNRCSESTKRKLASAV
# RAM inhibit: inhibitors of the yeast RAM network; inhibition, % at 50 µM; S. cerevisiae dse1pr::URA3 reporter, 5-FOA growth OD615, 2 d; analog-sensitive cbk1-as2 kinase mutant strain; AID 868; actives 1.8% (n = 190,000);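 active = inhibition above a set limit, 3 SD over mean compound inhibition, cut at about 8.4% in these data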;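 note: 0% = DMSO-only wells with no growth and 100% = 10 µM 1-NA-PP1 full growth; inhibition rescues growth on 5-FOA so higher OD means more RAM inhibition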
# RAM efflux-def: RAM network inhibitors in efflux-deficient yeast; max inhibition, %; shares compounds with RAM inhibit; S. cerevisiae efflux-deficient reporter strain, 5-FOA growth OD615, 2 days; AID 1305; 1,200 tested, under 10 active; call rule not given here;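 note: plate controls were vehicle for no effect and reference inhibitor for full effect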
# Numbers without * were called inactive; x = not tested or not shown.
SMILES,pCIP destab,Dynein transport,p47phox inh,RAM inhibit,RAM efflux-def
CC1=NOC(=O)/C1=C\c1ccc(-c2cccc(Cl)c2)o1,-10.2,-0.416,-40.7,3.0,x
O=Cc1c(NCCN2CCCC2)c2ccccc2[nH]c1=O,-3.2,x,x,x,x
COC(=O)C1=CN(Cc2cccs2)C=C(C(=O)OC)C1c1cccc(Cl)c1,-12.3,0.745,-5.3,13.3*,2.5
O=C(Nc1ccc(Oc2ccc3ccccc3c2)cc1)c1ccco1,0.8,1.42,-28.1,15.3*,4.3
COc1ccc(C(C(=O)NC2CCCC2)N(Cc2cccnc2)C(=O)Cc2cccs2)c(OC)c1 (stereo not drawn),6.5,x,x,x,x
O=C(O)C/C(=C\c1cccc(NC(=O)c2ccccc2Cl)c1)c1nc2ccccc2s1,-16.5,-1.29,-8.8,x,x
O=C(NCc1ccccc1)C1CC(=O)N(C2CCCCC2)C1 (stereo not drawn),3.3,x,x,x,x
CC(C)(C)NC(=O)c1ccc(NC(=O)CSc2ccccc2)cc1,7.3,-0.617,-12.3,21.8*,2.2
CC(=O)Nc1ccc(N(C(=O)c2ccco2)C(C(=O)NC2CCCCC2)c2ccccc2)cc1 (stereo not drawn),-6.3,x,x,x,x
COc1ccc(OCCNC(=O)c2cccc(Oc3ccc(C(F)(F)F)cc3[N+](=O)[O-])c2)cc1,7.4,0.335,-10.4,13.6*,2.4
COc1ccc(N=N/C(=C\O)C(=O)c2cccs2)cc1,5.1,-0.0522,-4.6,1.1,x
O=C(Nc1ccccc1)C1=C[C@H](C2CCCCC2)C[C@H](OCc2ccc(CO)cc2)O1,-7.6,-0.459,-9.2,14.2*,4.6
NC(=O)N/N=C/c1ccccc1OCc1cccc2ccccc12,-3.5,x,x,x,x
O=C(COC(=O)CC(c1ccccc1)c1ccccc1)Nc1ccc(F)c(F)c1,2.7,-0.113,-24.9,11.7*,1.8
COc1ccc(N=C2S/C(=C\c3ccc(C)s3)C(=O)N2CC(C)C)cc1,-8.0,-1.36,-18.7,14.7*,3.6
Cc1ccc(-n2c(SCC(=O)N3CCCc4ccccc43)nnc2-c2cccnc2)c(C)c1,-9.2,-0.676,-16.5,12.5*,1.2
CCOC(=O)c1c(C)[nH]c(N=Nc2ccc(C)cc2C)c1C,-8.8,-0.182,-7.8,5.9,x
Cc1ccc(NC(=O)C2OCCc3ccccc32)cc1Cl (stereo not drawn),-2.2,0.589,-10.2,0.9,x
O=C(/C=C/c1ccc(Cl)cc1)N1CCOCC1,-0.1,x,x,x,x
CCCCCCOc1ccc(C(=O)O)cc1,-7.7,-0.139,-4.0,x,x
O=C(CCCCCNC(=O)N1CCn2c1nc1ccccc12)NCc1ccccc1,-4.5,x,x,x,x
COc1ccccc1N(CC(O)COc1c(C)cc(C)cc1C)S(=O)(=O)c1ccccc1 (stereo not drawn),-3.1,-0.146,-11.3,11.8*,5.5
CCOC(=O)C1(CC2CCCCO2)CCN(Cc2nc(C(C)C)cs2)CC1 (stereo not drawn),-5.8,-0.886,4.5,1.2,x
CCN(CC)S(=O)(=O)c1cccc(NC(=O)CCSc2ccc(Cl)cc2)c1,-3.6,-0.599,-10.3,14.3*,1.4
Cc1cc(S(=O)(=O)N(Cc2cccs2)Cc2ccccc2F)ccc1-n1cnnn1,2.4,-0.711,-5.2,12.6*,2.0
SMILES,pCIP destab,Dynein transport,p47phox inh,RAM inhibit,RAM efflux-def
COc1ccc(N(CC(=O)NCc2ccc(C)cc2)S(=O)(=O)c2c(C)nn(C)c2C)cc1,0.6,-0.0956,-10.3,15.1*,2.6
CCOC(=O)N1CCN(C(=O)c2ccc3c(=O)n(-c4cc(OC)ccc4OC)c(=S)[nH]c3c2)CC1,11.1,-0.559,-3.1,4.3,x
Cc1cccc(/C=C\c2nc3ccccc3c(=O)[nH]2)c1,-13.9,-0.834,-1.3,11.5*,1.6
O=C(COC(=O)CCN1C(=O)/C(=C\C=C\c2ccccc2)SC1=S)Nc1ccc(Br)cc1,10.1,-1.02,-57.2,15.6*,2.3
COc1cccc(CNC(=O)c2ccc(CS(=O)(=O)Cc3ccccc3C)o2)c1,3.7,x,x,x,x
COC(=O)c1ccccc1NC(=O)c1cccc(COc2ccccc2Cl)c1,5.8,-0.523,-10.7,12.2*,3.3
CCOC(=O)c1ccc(S(=O)(=O)NNS(=O)(=O)c2ccc(C)cc2)cc1,5.8,x,x,x,x
Cn1cnnc1SC1c2cccc3cccc(c23)C1NS(=O)(=O)c1ccc(Cl)cc1 (stereo not drawn),-11.8,-1.12,-1.2,11.9*,1.7
Cc1ccc(C(=O)N/C(=C\c2ccc3c(c2)OCO3)C(=O)Nc2ccc(C(=O)O)cc2)cc1,-15.0,-0.82,-2.8,1.8,x
Cc1ccnc(NS(=O)(=O)c2ccc(NC(=O)CC(C)c3ccccc3)cc2)n1 (stereo not drawn),5.3,x,x,x,x
COc1ccc(/C=N\NC(=O)c2ccc(Cn3cc(Br)c([N+](=O)[O-])n3)o2)c(OC)c1C,-11.3,-0.145,5.8,3.6,x
Cc1nc(Nc2cc(F)ccc2C)c2nnn(Cc3ccccc3)c2n1,-1.9,x,x,x,x
O=C(NC1CCCCC1)C(c1ccncc1)N(C(=O)c1csnn1)c1ccccc1 (stereo not drawn),3.5,x,x,x,x
O=C(NCCCNc1ccc([N+](=O)[O-])cc1)C(F)(F)F,0.3,-0.762,-5.2,1.8,x
O=C(NCc1ccccc1)c1ccc(S(=O)(=O)N2CCCc3ccccc32)cc1,-2.8,-0.869,-2.2,12.2*,3.3
CC1=C(C(=O)OCc2ccccc2)C(c2ccc([N+](=O)[O-])cc2)NC(=O)N1CCCCCC(=O)O (stereo not drawn),-7.6,-0.0153,-9.2,13.7*,5.1
Cc1ccccc1CN(c1ccc(C(=O)N/N=C/c2ccc(OCC(N)=O)cc2)cc1)S(C)(=O)=O,-0.1,-0.863,-12.8,5.8,x
COc1cc(-c2nnc(-c3ccccc3)o2)cc(OC)c1OC,-5.0,-0.833,32.1*,23.0*,3.0
COc1ccc(C(O)c2nc3ccccc3n2C(C)C)cc1 (stereo not drawn),-6.4,-0.452,-19.1,x,x
O=C(CCN1CCc2ccccc2C(c2ccccc2)C1)c1ccc2c(c1)OCCO2 (stereo not drawn),5.7,-1.05,-0.6,-2.2,x
CC(/C=C1\SC(=S)N(C(C(=O)O)C(C)C)C1=O)=C\c1ccccc1 (stereo not drawn),-4.5,0.376,-10.0,18.5*,4.5
CCN(c1ccccc1)S(=O)(=O)c1ccc(NCC2COc3ccccc3O2)nc1 (stereo not drawn),-29.6,0.412,-42.5,12.6*,2.9
Nc1nn2c(-c3ccccc3)cc(=O)[nH]c2c1N=Nc1ccc(Br)cc1,1.0,-0.00272,22.3,14.1*,1.8
O=C(Nc1cc(Sc2ccccn2)cc([N+](=O)[O-])c1)c1cccc(Cl)c1,-4.0,0.195,-5.3,11.8*,1.3
O=C(CSc1nnc(-c2ccc(Cl)s2)o1)N1CCCc2ccccc21,-0.8,1.16,1.0,14.5*,2.1
COc1ccc(-n2nnc3c(SCC(=O)OCc4ccccc4)ncnc32)cc1,2.8,2.18,11.2,13.6*,2.6
CCOC(=O)C(=CNc1cc(C)nn1-c1ccc(Cl)cc1)C(=O)OCC,-6.2,0.534,-24.4,6.1,x
C=CCSc1nnc(CCCCCN2C(=O)c3cccc4cccc(c34)C2=O)o1,-0.5,-0.147,-4.6,16.5*,0.9

# Assay outcomes (PubChem)
